This is an account of results in ChEMBL document CHEMBL1156358, “Inhibition of leukocyte functions by the alkaloid isaindigotone from Isatis indigotica and some new synthetic derivatives” (J Nat Prod, 2001).

Data set [1] deals with RAW264.7. Description: Antiinflammatory activity against LPS-stimulated mouse RAW264.7 cells assessed as PGE2 accumulation at 10 uM after 20 hrs by RIA relative to control. It is filed as functional. Summed up:
(§1)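 RAW 264.7 mouse macrophages (2×10^6/mL) in DMEM with 10% foetal bovine serum were stimulated with E. coli LPS (1 µg/mL) for 20 h alongside compound or vehicle (methanol, 1% v/v). Supernatant PGE2 was measured by radioimmunoassay. Single-point tests used 10 µM, reported as mean ± SEM (n = 9-12) against vehicle-treated stimulated cells. IC50 values carry 95% confidence limits.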

Data set [2] concerns RAW264.7. The experiment in a line: Antiinflammatory activity against LPS-stimulated mouse RAW264.7 cells assessed as nitrite accumulation after 20 hrs by fluorimetry. The data set is classed as functional, cell-based. The note with it: RAW264.7, 20 h. Put shortly: (§2)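 Mouse RAW 264.7 cells (2×10^6/mL) in DMEM plus 10% FBS were stimulated for 20 h with E. coli LPS (1 µg/mL), with compound or 1% v/v methanol vehicle. Nitrite in 10 µL supernatant was read fluorometrically after 10 min in the dark with 2,3-diaminonaphthalene (0.05 mg/mL in 0.62 M HCl). Single-point tests used 10 µM, given as mean ± SEM (n = 9-12). IC50s carry 95% confidence limits.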

The test system of data set [3] is RAW264.7. Description: Antiinflammatory activity against LPS-stimulated mouse RAW264.7 cells assessed as PGE2 accumulation after 20 hrs by RIA. It is filed as functional, cell-based. The note with it: RAW264.7, 20 h. Summed up: as §1
Data set [4] in a line: Cytotoxicity against human neutrophils at 10 uM by MTT assay. The note with it: neutrophil. The data set is classed as cell-based.
Data set [5] is described as follows: Antioxidant activity against 12-O-tetradecanoylphorbol-13-acetate-stimulated superoxide radical generation in human neutrophils assessed as chemiluminescence unit per 10^6 cells at 10 uM. Set-up: unit not given here. It is filed as functional, Neutrophil. Put shortly:
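Human neutrophils (2.5×10^6 cells/mL) were loaded with luminol (40 µM) and stimulated with TPA (1 µM) for 7 min. Chemiluminescence was recorded, with compounds at 10 µM. Controls were stimulated cells given vehicle. Data are mean ± SEM.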

Data set [6] concerns the target T1, Polyunsaturated fatty acid 5-lipoxygenase (Homo sapiens) (UniProt P09917).
T1 sequence (whole entry): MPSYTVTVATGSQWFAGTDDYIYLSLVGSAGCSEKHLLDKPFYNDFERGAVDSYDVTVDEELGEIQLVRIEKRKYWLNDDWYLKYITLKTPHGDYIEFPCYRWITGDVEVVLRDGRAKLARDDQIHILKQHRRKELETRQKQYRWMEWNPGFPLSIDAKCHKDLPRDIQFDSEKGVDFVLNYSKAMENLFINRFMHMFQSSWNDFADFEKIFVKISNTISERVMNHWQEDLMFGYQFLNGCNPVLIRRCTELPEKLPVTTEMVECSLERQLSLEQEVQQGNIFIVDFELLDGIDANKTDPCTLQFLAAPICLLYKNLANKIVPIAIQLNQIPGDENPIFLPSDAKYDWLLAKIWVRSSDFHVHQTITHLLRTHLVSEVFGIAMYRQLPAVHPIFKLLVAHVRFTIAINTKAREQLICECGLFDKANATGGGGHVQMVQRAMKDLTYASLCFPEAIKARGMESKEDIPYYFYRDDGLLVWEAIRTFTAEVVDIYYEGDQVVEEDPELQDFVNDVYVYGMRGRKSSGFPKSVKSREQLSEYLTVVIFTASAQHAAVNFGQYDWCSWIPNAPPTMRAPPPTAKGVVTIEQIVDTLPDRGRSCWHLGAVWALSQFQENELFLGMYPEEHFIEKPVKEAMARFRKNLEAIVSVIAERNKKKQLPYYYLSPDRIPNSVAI
Description: (§3) Inhibition of 5LO-mediated LTB4 production in human neutrophils by RIA.

Data set [7] addresses T2, Polyunsaturated fatty acid 5-lipoxygenase (Homo sapiens, UniProt P09917).
T2 sequence (P09917 whole entry): T1 sequence (whole entry)
The data set is described as §3.

For data set [8], the system named is RAW264.7. The experiment in a line: Antiinflammatory activity against LPS-stimulated mouse RAW264.7 cells assessed as nitrite accumulation at 10 uM after 20 hrs by fluorimetry relative to control. It is filed as functional. Put shortly:
as §2

In data set [9] the test system is Neutrophil. Description: (§4) Antioxidant activity against 12-O-tetradecanoylphorbol-13-acetate-stimulated superoxide radical generation in human neutrophils. The data set is classed as functional, cell-based.
Data set [10] can be described thus: as §4. It is filed as functional, cell-based. The note with it: Neutrophil.
A short description of data set [11]: Antioxidant activity in cytochalasin B and fMLP-stimulated human neutrophils assessed as inhibition of p-nitrophenol-induced elastase activity at 10 uM.
The nature of data set [12]: (§5) Antioxidant activity against hypoxanthine / xanthine oxidase system-stimulated superoxide radical generation in human neutrophils. The data set is classed as functional, cell-based. The note with it: Neutrophil.
For data set [13], the target named is T1, Polyunsaturated fatty acid 5-lipoxygenase (Homo sapiens). Description: Inhibition of 5LO-mediated LTB4 production in calcium ionophore A23187-stimulated human neutrophils at 10 uM by RIA.
In data set [14] the test system is Neutrophil. The description is as §5. The data set is classed as functional, cell-based.

The source made the active and inactive calls. The rule behind the calls is not given here. Some results are limits rather than exact numbers.

As for `CS(=O)(=O)Nc1ccc([N+](=O)[O-])cc1OC1CCCCC1` [NS-398], the Activity with RAW264.7 [1] is 3.7 ng/mL. Moreover, the IC50 was above 10000 nM in the data set with RAW264.7 [2] and 2.1 nM in the data set on RAW264.7 [3].

Take `COc1cc(/C=C2\CCn3c2nc2ccccc2c3=O)cc(OC)c1O` [ISAINDIGOTONE]: the Activity result in data set [4] was “Non-toxic”; in data set [5] it was 570.6; in data set [6], “Dose-dependent effect”; in the data set with RAW264.7 [8], 459.3 ng/mL; in the data set on RAW264.7 [1], 20.3 ng/mL; with Neutrophil [9], “Dose-dependent effect”. Besides, the Activity in data set [11] stood at 19.3 nmol/mL; in data set [13], 4.2 ng/mL. The IC50 in [7] was 40 nM; in data set [10] it was 41.8 nM; in the data set with RAW264.7 [2] it was above 10000 nM; in data set [12] it was 42.2 nM; in the data set on RAW264.7 [3] it was above 10000 nM.

Regarding `O=c1c2ccccc2nc2n1CC/C2=C\c1ccccc1`, the Activity entry in data set [4] was “Non-toxic”; in data set [5], 2960.4; in the data set on RAW264.7 [8] it was 337.1 ng/mL; with RAW264.7 [1], 4.8 ng/mL; in [11], 19.1 nmol/mL; in data set [13], 61.6 ng/mL. In the data set with RAW264.7 [2], the IC50 is above 10000 nM. Moreover, in the data set with Neutrophil [14], the outcome was inactive.

`COc1cc(/C=C2\CCn3c2nc2ccccc2c3=O)cc(OC)c1OC(C)=O`: the Activity result in data set [4] was “Non-toxic”; in [5], 2486.9; in data set [6] it was “Dose-dependent effect”; in the data set with RAW264.7 [8], 143.4 ng/mL; in the data set with RAW264.7 [1], 6.7 ng/mL; in data set [11], 18.6 nmol/mL. Moreover, the Activity in data set [13] is 13.5 ng/mL. Besides, the concentration for half-maximal inhibition (IC50) was 600 nM in data set [7], 4200 nM in the data set on RAW264.7 [2] and 200 nM with RAW264.7 [3]. In addition, the outcome in the data set with Neutrophil [14] was inactive.

`CC(=N)NCc1cccc(CN)c1` [1400W]: the Activity in the data set with RAW264.7 [8] amounted to 11.6 ng/mL. Also, the IC50 was 300 nM with RAW264.7 [2] and above 10000 nM in the data set with RAW264.7 [3].

As to `COc1cc(/C=C2\CCn3c2nc2ccccc2c3=O)cc(OC)c1`, the Activity entry in data set [4] was “Non-toxic”; in data set [5], 4150.7; with RAW264.7 [8], 437.2 ng/mL; with RAW264.7 [1], 14.8 ng/mL; in data set [11], 16.8 nmol/mL; in data set [13], 58.4 ng/mL. Besides, the IC50 with RAW264.7 [2] and in the data set with RAW264.7 [3] was above 10000 nM each time. Besides, in the data set with Neutrophil [14], the result was inactive.

Regarding `CCn1c(=O)ccc2cc(COc3cc(F)cc(C4(OC)CCOCC4)c3)ccc21`, the Activity in data set [13] is 4.5 ng/mL.

`O=c1c2ccccc2nc2n1CC/C2=C\c1ccc(O)cc1`: the Activity result was “Non-toxic” in [4]; 3269.2 in data set [5]; 429.8 ng/mL in the data set with RAW264.7 [8]; 15.4 ng/mL with RAW264.7 [1]; 16.9 nmol/mL in [11]; 55.9 ng/mL in data set [13]. In addition, the IC50 with RAW264.7 [2] and in the data set with RAW264.7 [3] was above 10000 nM each time. Besides, the result in the data set with Neutrophil [14] was inactive.

As for `O=c1c2ccccc2nc2n1CC/C2=C\c1ccc(F)cc1`, the Activity result in data set [4] was “Non-toxic”; in data set [5] it was 3221.7; in the data set with RAW264.7 [8] it was 438 ng/mL; in the data set with RAW264.7 [1], 5.7 ng/mL; in data set [11] it was 19.7 nmol/mL; in data set [13], 58.9 ng/mL. Also, the IC50 in the data set on RAW264.7 [2] was above 10000 nM; in the data set with RAW264.7 [3], 80 nM. In addition, the outcome in the data set on Neutrophil [14] was inactive.

Consider `O=c1c2ccccc2nc2n1CC/C2=C\c1ccc(C(F)(F)F)cc1`, for which the Activity result in [4] is “Non-toxic”; in [5], 4101.1; in the data set with RAW264.7 [8] it was 448 ng/mL; in the data set with RAW264.7 [1] it was 15.6 ng/mL; in [11], 19.3 nmol/mL; in [13], 57.9 ng/mL. The IC50 in the data set with RAW264.7 [2] and in the data set with RAW264.7 [3] was above 10000 nM each time. Further, in the data set on Neutrophil [14], the result was inactive.

With `CC(=O)Oc1ccc(/C=C2\CCn3c2nc2ccccc2c3=O)cc1`, the Activity entry is “Non-toxic” in data set [4]; 2636.4 in data set [5]; 151.2 ng/mL in the data set on RAW264.7 [8]; 9.9 ng/mL in the data set with RAW264.7 [1]; 19.2 nmol/mL in data set [11]; 59.8 ng/mL in data set [13]. Further, the IC50 in the data set with RAW264.7 [2] was found to be 1800 nM. In addition, in the data set on Neutrophil [14], the result was inactive.
